ASAP1 GAP inh = inhibitors of human ASAP1 ArfGAP activity; Q9ULH1; inhibition, % at 16.5 µM; ASAP1-stimulated ARF1 GTP hydrolysis, GDP FP detection; AID 624377; hit rate 0.19% among 360,000; in the data active = inhibition above about 25%;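 also: 0% = vehicle with enzyme and substrate and 100% = no enzyme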
Target sequence (Q9ULH1 325-724 limits assumed): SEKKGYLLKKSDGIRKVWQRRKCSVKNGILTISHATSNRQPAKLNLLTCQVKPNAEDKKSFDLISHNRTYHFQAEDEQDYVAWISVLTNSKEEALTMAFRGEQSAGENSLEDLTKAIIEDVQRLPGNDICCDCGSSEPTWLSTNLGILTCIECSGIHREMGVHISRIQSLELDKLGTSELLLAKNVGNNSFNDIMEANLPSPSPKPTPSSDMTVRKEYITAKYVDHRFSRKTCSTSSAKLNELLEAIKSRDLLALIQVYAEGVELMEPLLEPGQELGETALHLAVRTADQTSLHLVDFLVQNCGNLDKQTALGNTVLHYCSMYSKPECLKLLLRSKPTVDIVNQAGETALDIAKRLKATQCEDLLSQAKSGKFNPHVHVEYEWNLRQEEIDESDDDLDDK
PAFAH1B3 inh = PAFAH1B3 (human) inhibition. Q15102. recombinant PAFAH1B3, FP-rhodamine probe, fluorescence polarization. inhibition, % at 3.39 µM. hit rate 0.28% among 340,000. AID 492972;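 active = inhibition above the screen-wide average of all tested compounds plus 3 SD, cut at about 25% in these data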;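 also: 0% = enzyme with DMSO only and 100% = wells lacking PAFAH1B3 protein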
pPAFAH FP inh = pPAFAH (human) enzyme inhibition; AID 463082; recombinant pPAFAH, FP-rhodamine probe fluorescence polarization; hit rate 1.5% among 330,000; Q13093; inhibition, % at 3.39 µM;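 active = inhibition above the mean inhibition across the screen plus 3 SD, cut at about 25% in these data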;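 also: inhibitors block binding of the rhodamine activity-based probe so polarization drops; 0% = enzyme with DMSO and 100% = wells lacking pPAFAH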
PAFAH1B2 FP inh = blocks human PAF acetylhydrolase 1b catalytic subunit 2. P68402. recombinant PAFAH1B2, FP-rhodamine activity probe, fluorescence polarization. inhibition, % at 3.39 µM. hit rate 1.2% among 340,000. AID 492953;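 active = inhibition above the mean of all tested compounds plus 3 SD, cut at about 24% in these data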;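 also: 0% = enzyme with DMSO and 100% = wells lacking PAFAH1B2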
ARFGAP1 inhibitor = inhibits rat ARF GTPase activating protein 1. AID 651572. inhibition, % at 16.5 µM. hit rate 0.26% among 360,000. Arfgap1-stimulated ARF1 GTP hydrolysis, GDP FP detection;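 active = inhibition above a per-plate limit, mean inhibition of low control wells plus 3 SD, cut at about 25% in these data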;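 also: 0% = DMSO wells with enzyme and 100% = wells lacking Arfgap1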
Target sequence (Q62848 1-136 limits assumed): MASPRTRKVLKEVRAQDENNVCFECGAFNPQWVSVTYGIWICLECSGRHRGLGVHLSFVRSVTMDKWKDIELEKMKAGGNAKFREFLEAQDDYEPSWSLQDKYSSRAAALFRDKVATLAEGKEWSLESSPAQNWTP
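Material – truncated rat Arfgap1 GAP domain · Buffer or medium – HEPES-based buffer, pH 7.5 · Reagent – human ARF1(Δ1-17)-GTP substrate · Dosing – 16.5 µM single point, 1.26% DMSO · Schedule – GTP hydrolysis reaction 2 h at 25 °C · Technique – GDP detection by fluorescence polarization · Benchmarks – No-Arfgap1 wells (100%) versus DMSO full-reaction wells (0%) · Repeats – single replicate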
PAFAH2 inh = inhibitors of human PAFAH2; inhibition, % at 3.39 µM; AID 492956; Q99487; recombinant PAFAH2, FP-rhodamine activity probe, fluorescence polarization; hit rate 0.99% among 340,000;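 active = inhibition above the mean over all tested compounds plus 3 SD, cut at about 30% in these data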;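 also: inhibitors block probe labeling of enzyme so polarization drops; 0% = enzyme with DMSO and 100% = wells lacking PAFAH2 protein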
pPAFAH FP conf = pPAFAH (human) inhibition, confirmed. recombinant pPAFAH, FP-Rh probe fluorescence polarization. hit rate 72% among 2,300. shares compounds with pPAFAH FP inh. inhibition, % at 3.39 µM;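 active = mean inhibition of the triplicate above the hit cutoff set for the earlier primary screen, cut at about 25% in these data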;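 also: 0% = enzyme with DMSO and 100% = wells lacking pPAFAH enzyme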
Starred values were filed as active, the others as inactive; x = no result shown. Sampled rows, rich in hits. Any-hit rate of the full collection: about 2.7%.

SMILES	ASAP1 GAP inh	PAFAH1B3 inh	pPAFAH FP inh	PAFAH1B2 FP inh	ARFGAP1 inhibitor	PAFAH2 inh	pPAFAH FP conf
O=Nc1c(O)[nH]c2ccc(F)cc12	11	21	8	7	-12	0	x
O=C(O)CN1C(=O)/C(=C\c2cc(Br)ccc2OCc2ccc(F)cc2)SC1=S	-12	16	51*	13	-22	50*	63*
COc1cc(-c2coc3c(C(=O)NC4CCCCC4)cccc23)ccc1O	2	x	x	x	2	x	x
COc1ccc(O)c(C(=O)C2c3ccccc3C(=O)N2c2ccc(C)cc2)c1 (stereo not drawn)	-2	1	40*	4	-6	4	-1
O=c1c2ccccc2nc(COc2ccccc2)n1/N=C/c1cc([N+](=O)[O-])ccc1O	6	6	26*	-1	8	-12	x
CCc1noc(C)c1C(=O)OCC(=O)NC(C)c1ccccc1 (stereo not drawn)	2	5	35*	-1	6	-2	1
CCOc1cc(CNc2ccc(O)cc2)cc(Br)c1OCc1ccccc1F	x	18	43*	6	x	8	20
Nc1c(C(=O)Nc2nc3ccccc3s2)sc2nc(-c3cccs3)ccc12	x	6	50*	9	x	18	43*
N#Cc1c(Nc2ccccc2)sc(C(=O)C2CC2)c1N	-7	6	8	28*	-4	1	x
CCOC(=O)N1CCN(C(=O)c2ccc(S(=O)(=O)Nc3ccc(C)cc3)cc2)CC1	-7	5	20	2	-5	1	x
COCCN(C(=O)COC(=O)c1cc2c(s1)CCC2)c1c(N)n(Cc2ccccc2)c(=O)[nH]c1=O	-5	10	56*	9	2	57*	34*
CCCCCCC[C@@H](C/C=C/CCC(=O)N(C)C/C(=C/Cl)C/C(=C\C(=O)N1C[C@H](O)CC1=O)OC)OC	6	5	41*	5	13	2	37*
CCCCCCCC/C=C\CCCCCCCC(=O)NCCc1ccc(O)c(O)c1	13	12	70*	8	0	-27	62*
Cc1ccc(C2=N/C(=C\c3coc4ccccc4c3=O)C(=O)O2)cc1	5	x	x	x	11	x	x
N/C(=N\OC(=O)c1ccccc1)c1ccncc1	11	0	3	3	-4	0	x
Cc1cc(N2CCN(C(=O)OC(C)(C)C)C[C@H]2C)ccc1N1CCS(=O)(=O)CC1	7	x	x	x	3	x	x
CC(=O)O[C@H]1CC[C@]2(C)C3CC[C@]4(C)[C@@H]([C@H](C)/C=C/[C@H](C)C(C)C)CC[C@H]4[C@@]34C=C[C@]2(C1)N(C(=O)c1ccccc1)O4 (stereo partly drawn)	4	x	x	x	-2	x	x
CCN(CC)C(=O)CSc1nc(O)cc(=O)n1C	21	1	1	2	-3	2	x
COc1ccc(CCN=C(N)NS(=O)(=O)c2ccc(F)cc2)cc1	1	-8	2	12	5	-8	x
COc1ccc(C(=O)N/N=C/c2c[nH]c3ccccc23)cc1	7	7	-1	7	6	9	x
CCCC(=Nc1ccccc1)C1=C(O)C(C(=O)OC)C(C)(C)CC1=O (stereo not drawn)	6	1	2	1	2	0	x
CC(Oc1ccccc1F)C(=O)NNC(=O)CCNC(=O)c1ccccc1Cl (stereo not drawn)	6	3	54*	4	12	-1	-1
Cc1cccc(NC(=O)c2nc[nH]c2C(=O)N(C)CCO)c1	-12	x	x	x	-3	x	x
O=C(NCc1cccnc1)c1ccc(-c2ccccc2[N+](=O)[O-])o1	12	11	56*	-5	11	-7	3
COc1cc(OC)cc(C(=O)N[C@H](C(=O)OCC(=O)N2CCN(S(=O)(=O)c3ccc(C)cc3)CC2)C(C)C)c1	1	2	x	5	4	4	x
SMILES	ASAP1 GAP inh	PAFAH1B3 inh	pPAFAH FP inh	PAFAH1B2 FP inh	ARFGAP1 inhibitor	PAFAH2 inh	pPAFAH FP conf
C[C@H]1COC2=C1C(=O)C(=O)c1c2ccc2c1CCCC2(C)C	x	28*	80*	18	x	41*	74*
COc1ccc(S(=O)(=O)Nc2cccc3c2O[C@H](CN(C)Cc2ccc(-c4ccccc4)cc2)[C@@H](C)CN([C@H](C)CO)C3=O)cc1	17	-1	19	8	3	7	x
C[C@@H]1CN([C@@H](C)CO)C(=O)CCCn2cc(nn2)CO[C@H]1CN(C)C(=O)Nc1ccc(C(F)(F)F)cc1	-4	x	x	x	-10	x	x
Cc1[nH]c2ccccc2c1CC(=O)Nc1ccc(Nc2cccnc2)c(-c2ccc(C(C)(C)C)cc2)c1	-14	x	x	x	-6	x	x
Cc1cc(SCC(=O)c2ccc(O)c(O)c2)n2nc(C)c(-c3ccccc3)c2n1	10	13	72*	-1	3	17	88*
CC1=Nc2ccccc2/C1=C/c1sc(=N)n(-c2nccs2)c1O	x	16	56*	9	x	24	51*
CC(=O)N1CCN(c2ccc(NCc3ccc(-c4ccc(Br)cc4)o3)cc2)CC1	11	12	41*	7	4	8	26*
CN(C)CC/C=C1/c2ccccc2COc2ccc(CC(=O)O)cc21	-11	-1	60*	-2	6	0	4
Cc1cccc(NS(=O)(=O)c2ccc3[nH]c(=O)cc(C(=O)O)c3c2)c1	6	0	5	5	-4	0	x
COc1cc(C(=O)OCC(C)=O)ccc1OCc1c(C)noc1C	1	9	x	2	1	1	x
CCN(CC)C(C(=O)Nc1ccc2c(c1)OCO2)c1ccccc1 (stereo not drawn)	-14	6	44*	6	-7	10	4
c1coc(-c2nc(-c3ccco3)c(-c3ccco3)nc2-c2ccco2)c1	-3	47*	100*	45*	-4	73*	43*
CC(C)(C)c1ccc(C(=O)Nc2sc3c(c2C(=O)O)CCC3)cc1	-8	10	37*	47*	-6	14	41*
Cn1cc(CCOCc2ccccc2)c2ccccc21	-11	x	x	x	10	x	x
Cc1cc(/C=C2\C(=N)N3N=C(c4ccco4)SC3=NC2=O)c(C)n1Cc1ccccc1	0	13	36*	36*	-4	16	70*
O=[N+]([O-])C1=C(Nc2cccc3ccccc23)CS(=O)(=O)C1	4	7	39*	10	5	3	4
O=C(NC1(O)C(=O)c2ccccc2C1=O)c1ccc(C(F)(F)F)cc1	21	x	0	x	6	x	x
O=C(O)CC(C(=O)O)N1C(=O)/C(=C/C=C/c2ccco2)SC1=S (stereo not drawn)	1	8	68*	5	-8	22	10

Compound activity from PubChem BioAssay.
